These results are taken from article PMC3845662 (Analytical chemistry, 2013).

For one experiment, the system named is Hsp70. The note with it: cited from earlier work.
Experiment [1] addresses T1, Hsp70-Bag3 complex (Homo sapiens, UniProt P0DMV8). Kind of experiment: CE-LIF screen / dose response for inhibition of the Hsp70-Bag3 interaction. The class given is binding. The note with it: for hit in CE screen, reconfirmed with repurchased compound by DRC: primary screen 20 μM, repurchased compound dose response; for classification from electropherogram (artifact): 20 μM compound. The gist of the method:
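Incubated ≥15 min at ambient temperature with dry-spotted compound; unlabelled Hsp70 as positive control. Coated capillary, 10 cm, 25 °C, pH 7.5 phosphate/Tween buffer, 500 V/cm. LIF bound/free peak-area ratio; screen hits ≥3 SD.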

Experiment [2] addresses T1, Hsp70-Bag3 complex. Kind of experiment: Flow cytometry protein interaction assay. The class given is binding. The following applies: for cross-test of CE hit by DRC in FCPIA: repurchased compound, dose response; for result in original FCPIA screen: single concentration 20 μM, hit = inhibition ≥ 3 SD from negative controls. In short, it runs like this:
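Biotinylated Hsp70 was immobilised on streptavidin polystyrene beads for 1 h, then mixed with Alexa Fluor 488-labelled Bag3 (30 nM final) and compound or DMSO. Unlabelled Hsp70 served as positive control. After 15 min, median bead-associated fluorescence was read by flow cytometry. Screen used 20 μM; hits ≥3 SD from negative controls.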
In general terms: A flow cytometer gives signals particle by particle.

Where [3] appears, read: 0.5 μM Hsp70–488 and 0.5 μM Bag3.

Values joined by “and” are separate entries in the source; they are usually repeats but may differ in a detail not shown here. Identical values can stand only once.

T1 sequence (P0DMV8 whole entry, one chain of several): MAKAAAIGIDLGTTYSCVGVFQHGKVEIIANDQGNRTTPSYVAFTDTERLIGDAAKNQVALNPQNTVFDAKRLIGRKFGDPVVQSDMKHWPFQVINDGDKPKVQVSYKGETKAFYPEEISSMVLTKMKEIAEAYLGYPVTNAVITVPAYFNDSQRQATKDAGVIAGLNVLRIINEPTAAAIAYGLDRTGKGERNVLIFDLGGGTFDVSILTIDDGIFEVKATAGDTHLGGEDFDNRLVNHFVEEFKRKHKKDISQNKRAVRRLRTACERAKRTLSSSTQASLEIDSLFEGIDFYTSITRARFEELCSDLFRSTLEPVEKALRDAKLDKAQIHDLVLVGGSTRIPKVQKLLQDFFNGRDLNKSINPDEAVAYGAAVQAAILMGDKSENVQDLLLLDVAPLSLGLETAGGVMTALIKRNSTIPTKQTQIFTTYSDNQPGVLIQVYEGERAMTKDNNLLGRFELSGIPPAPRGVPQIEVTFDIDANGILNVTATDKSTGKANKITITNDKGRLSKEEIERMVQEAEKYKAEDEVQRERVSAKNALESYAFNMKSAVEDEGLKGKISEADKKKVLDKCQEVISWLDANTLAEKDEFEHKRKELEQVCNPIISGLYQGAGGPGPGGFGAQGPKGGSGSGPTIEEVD

As to `O=c1c(O)c(-c2cc(O)c(O)c(O)c2)oc2cc(O)cc(O)c12` [myricetin], the “known modulator of Hsp70” value in the experiment with Hsp70 is reported as “known modulators of Hsp70”. The “hit in CE screen, reconfirmed with repurchased compound by DRC” value on Hsp70-Bag3 complex [1] was “found by CE”. On Hsp70-Bag3 complex [2], the “cross-test of CE hit by DRC in FCPIA” value is given as “reconfirmed by FCPIA” and the “result in original FCPIA screen” value was “missed in the original FCPIA screen”. `O=C(O)CN(CC(=O)O)Cc1cc2c(cc1O)Oc1cc(O)c(CN(CC(=O)O)CC(=O)O)cc1C21OC(=O)c2ccccc21` [calcein]: the “classification from electropherogram (artifact)” value at Hsp70-Bag3 complex [1] (setting [3]) is reported as “identified as a fluorescent compound that interferes with detection of free Hsp70–488”. With `CC1=C(O)C(=O)C=C2C1=CC=C1[C@@]2(C)CC[C@@]2(C)[C@@H]3C[C@](C)(C(=O)O)CC[C@]3(C)CC[C@]12C` [celastrol], the “hit in CE screen, reconfirmed with repurchased compound by DRC” value on Hsp70-Bag3 complex [1] was “found by CE”. Also, on Hsp70-Bag3 complex [2], the “cross-test of CE hit by DRC in FCPIA” value is reported as “reconfirmed by FCPIA” and the “result in original FCPIA screen” value is reported as “missed in the original FCPIA screen”. `O=C(O[C@@H]1Cc2c(O)cc(O)cc2O[C@@H]1c1cc(O)c(O)c(O)c1)c1cc(O)c(O)c(O)c1` [Epigallocatechin gallate]: at Hsp70-Bag3 complex [1] (15 μM compound, 0.5 μM Hsp70–488 and 0.5 μM Bag3), the classification from electropherogram result is reported as “confirmed PPI inhibitor”.

Turning to `Oc1cc2c(cc1O)C1c3ccc(O)c(O)c3OCC1(O)C2` (centres unmarked) [haematoxylin], the “classification from electropherogram (artifact)” value at Hsp70-Bag3 complex [1] (setting [3]) was “identified as an aggregator”. On to “unlabeled Hsp70: unlabeled recombinant human Hsp70 (HSPA1) used as competitor and positive control”, for which the “IC50 (decrease of bound to free peak area ratio)” value with Hsp70-Bag3 complex [1] (0.5 μM Hsp70–488 and 0.5 μM Bag3 with increasing unlabeled Hsp70) is 240 ± 3 nM and 240 nM.
